High-throughput results deposited in PubChem by Broad Institute.
F508del corr: F508del CFTR correction, initial screen, CFBE line, single point; CFBE cells, YFP halide quenching; stimulated with forskolin plus potentiator P3; % fluorescence drop versus neutral controls; activity (quench increase), % at 7.58 µM; 350,000 tested, 0.36% active;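 active = mean added fluorescence quench of at least 8% versus neutral control, with both replicates also reaching 8%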;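 also: cells transiently co-express mutant CFTR-F508del with the halide-sensitive YFP; corrector assay measuring rescue of mutant channel to the surface after 24 h compound exposure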
miR122 inh: miR-122 Renilla sensor signal increase in Huh7, primary screen, miR-122 inhibitor project, cell-based, single point, plate reader; activation (reporter increase), % at 12.5 µM; Huh7 miR-122 Renilla luciferase sensor, 48 h; neutral wells = 0, positive control = 100; 340,000 tested, 0.3% active;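 active = mean replicate activation score at least 90 and every replicate individually at or above 90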;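 also: higher luciferase means less miR-122 activity so hits act as miR-122 inhibitors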
DENV2 CPE rescue: inhibitors of DENV2 cytopathic effect, primary screen, cell-based, plate reader, single concentration; DENV2-infected cells, cytopathic effect rescue; CPE inhibition, % at 9.99 µM; 350,000 tested, 1.7% active; AID 651640, 2012; in the data active = CPE inhibition above about 20%, passing the limit was not always enough; tested in BHK-21 cells;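 also: 0% = median of neutral control wells and 100% = median of positive control wells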
INS-1E GSIS act: GLuc luminescence reporter in INS-1E cells, primary screen for activators of glucose-dependent secretion of insulin. INS-1E GLuc reporter insulin secretion, 2-3 h. activation, % at 16.6 µM. 370,000 tested, 0.61% active;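 active = lowest replicate activation of at least 40%, so every replicate reaches that level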;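 also: 0% = median of neutral control wells and 100% = median of IBMX positive control wells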
E-selectin induc: E-selectin induction in HUVECs, primary screen, imaging, HUVEC, immunofluorescence imaging, single point; 260,000 tested, 0.37% active; P16581; normalized: neutral wells 0, TNF-alpha wells 100; activation, % at 7.58 µM;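 active = mean E-selectin-positive cell signal at least 10% of the positive control, reached in at least 60% of replicates, without over 20% cell loss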
Target sequence (P16581 whole entry, looked up): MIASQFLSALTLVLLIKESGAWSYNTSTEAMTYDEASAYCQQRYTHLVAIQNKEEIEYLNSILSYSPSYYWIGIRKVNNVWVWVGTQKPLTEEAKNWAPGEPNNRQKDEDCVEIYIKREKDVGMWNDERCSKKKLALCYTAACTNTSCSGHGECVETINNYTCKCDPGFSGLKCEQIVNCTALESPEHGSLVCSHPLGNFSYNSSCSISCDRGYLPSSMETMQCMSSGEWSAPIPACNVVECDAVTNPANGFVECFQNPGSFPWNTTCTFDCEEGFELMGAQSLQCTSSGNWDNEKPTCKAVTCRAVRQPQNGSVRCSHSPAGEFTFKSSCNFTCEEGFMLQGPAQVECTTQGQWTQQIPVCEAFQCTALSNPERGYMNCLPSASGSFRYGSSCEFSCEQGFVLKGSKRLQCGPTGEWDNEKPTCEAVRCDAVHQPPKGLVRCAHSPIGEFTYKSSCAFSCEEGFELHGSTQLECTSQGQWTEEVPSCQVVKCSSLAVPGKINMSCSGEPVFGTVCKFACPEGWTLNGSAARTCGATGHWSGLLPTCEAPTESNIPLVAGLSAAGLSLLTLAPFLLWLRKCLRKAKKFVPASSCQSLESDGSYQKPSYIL
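Material: HUVEC primary endothelial cells; Amount: 3,000 cells per well; Dosing: single concentration; Medium: EGM-2 growth medium on 0.1% gelatin-coated wells; Read-out basis: percent E-selectin-positive cells; Signal: immunofluorescence imaging; Control set: TNF-alpha, DMSO.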
ERAP1 HTS inh: human ERAP1 aminopeptidase inhibitors, primary screen, biochemical, single point, plate reader | Endoplasmic reticulum aminopeptidase 1 (Homo sapiens), Q9NZ08 | recombinant ERAP1, Leu-AMC fluorescence, 60 min | inhibition, % at 10.7 µM | 340,000 tested, 0.15% active;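 active = mean replicate inhibition of at least 30%, or all replicates individually reaching that 30% level; inactive = mean below 30% and not every replicate reaching it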;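 also: 0% = neutral control wells and 100% = L-leucinethiol positive control wells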
Numbers without * were called inactive; ? = inconclusive; . = no result given; ! = a repeat was not active; [ ] = dose if it differs, or a comment. In the library only some 2.6% were active in any assay of this set; here they are far more common.

SMILES	F508del corr	miR122 inh	DENV2 CPE rescue	INS-1E GSIS act	E-selectin induc	ERAP1 HTS inh
CCO[C@@H]1OC(C(=O)NC2CC2)=C[C@H](c2ccc(C(F)(F)F)cc2)[C@H]1CCCO	-1	-2	12	-24	0	3
C[C@H](CO)N1C[C@H](C)[C@@H](CN(C)S(=O)(=O)c2cn(C)cn2)Oc2ncc(C3=CCCC3)cc2C1=O	1	-10[16.7 µM]	23*	17	1	1
C[C@@H]1CCCCO[C@H](CN(C)Cc2ccc(Cl)c(Cl)c2)[C@@H](C)CN([C@@H](C)CO)C(=O)c2cc(NS(=O)(=O)c3ccccc3)ccc2O1	4	-14[16.7 µM]	24*	.	.	-3
CC(C)CC#Cc1cnc2c(c1)C(=O)N([C@H](C)CO)C[C@@H](C)[C@H](CN(C)C(=O)CN1CCOCC1)O2	-2	-8[16.7 µM]	-6	-10	0	1
C[C@H]1CN([C@@H](C)CO)C(=O)c2cc(NC(=O)NC3CCCCC3)ccc2O[C@H]1CN(C)C(=O)Nc1ccc2c(c1)OCO2	-1	-27[16.7 µM]	-3	-12	0	0
COc1cc(C2CC(=O)Oc3c(C(CCN4CCCC(C)C4)c4ccc(N(C)C)cc4)c(OC)cc(OC)c32)cc(OC)c1OC (stereo unspecified)	3	1	51*	-30	0	-3
CC(C)(C)OC(=O)N1CCC(NC(=O)c2nc[nH]c2C(=O)NC2CCN(C(=O)OC(C)(C)C)CC2)CC1	-1	0	-7	-20	0	-3
COc1ccc(-c2cn(CC[C@H]3CC[C@H](NC(=O)Nc4ccc(F)cc4)[C@@H](CO)O3)nn2)cc1	1	.	-4	0	0	-1
Cn1c(=O)n(C)c2cc(N3CCOCC3)c(NC(=O)c3ccc(F)cc3)cc21	1	.	42*	12	.	0
COc1ccc(S(=O)(=O)Nc2ccc3c(c2)CC(=O)N([C@H](C)CO)C[C@@H](C)[C@H](CN(C)S(=O)(=O)c2ccc(F)cc2)O3)cc1	-2	-6[16.7 µM]	43*	3	-15	.
C/C(=N\NC(=O)c1ccc(Cl)c(Cl)c1)c1ccc(Br)s1	.	.	.	102*	.	.
CO[C@H]1CN(C)C(=O)c2ccc(NC(=O)C3CCOCC3)cc2OC[C@H](C)N(Cc2cccnc2)C[C@H]1C	-2	.	4	-5	1	0
CS(=O)(=O)Nc1ccc2c(c1)[C@@H]1C[C@H](CC(=O)NCc3ccc(-c4ccccc4)cc3)O[C@@H](CO)[C@@H]1O2	0	-2[16.7 µM]	6	-7	0	.
C[C@@H]1CN([C@H](C)CO)C(=O)Cc2cc(NS(=O)(=O)c3cccs3)ccc2O[C@@H]1CN(C)C(=O)NC1CCCCC1	1	3[16.7 µM]	?	23	0	-3
Cc1ccccc1C1c2[nH]c3ccccc3c2C[C@H]2C(=O)N(C3CC3)CC(=O)N12 (stereo partly specified)	3	25	4	.	55*	-2
CN1CCN(C(=O)C2=C[C@@H](c3ccc(C(F)(F)F)cc3)C[C@@H](OCc3ccc(CO)cc3)O2)CC1	-1	.	78*!	-2	0	3
C[C@H]1CCCCO[C@H](CN(C)Cc2ccncc2)[C@@H](C)CN([C@@H](C)CO)C(=O)c2cc(N(C)C)ccc2O1	-1	-3[16.7 µM]	12	10	0	0
C[C@@H]1CCCCO[C@H](CN(C)S(=O)(=O)c2ccc(Cl)cc2)[C@@H](C)CN([C@@H](C)CO)C(=O)c2cc(N(C)C)ccc2O1	2	-5[16.7 µM]	.	4	0	.
COC(=O)[C@H]1[C@H](CO)[C@H]2Cn3c(ccc(/C=C/c4ccccc4)c3=O)[C@H]2N1C(=O)C1CCCC1	.	.	12	-7	0	-6
COc1ccc(NC(=O)N(C)C[C@@H]2Oc3ccc(NC(=O)c4ccncc4)cc3CC(=O)N([C@H](C)CO)C[C@@H]2C)cc1	-5	4[16.7 µM]	44*	6	226*	-1
Cc1ccc(S(=O)(=O)N2CCN(C(=O)COC(=O)/C=C/c3ccc(F)cc3)CC2)c(C)c1	1	.	5	-2	1	-1
CC(C)C#Cc1cnc2c(c1)C(=O)N([C@H](C)CO)C[C@H](C)[C@@H](CN(C)C(=O)C1CCC1)O2	0	2[16.7 µM]	-4	-16	0	4
O=C1N[C@@H](Cc2ccccc2)COCc2cn(nn2)CC[C@@H]1Cc1ccc(-c2ccccc2)cc1	.	.	.	4	.	.
COc1ccc(CCNS(=O)(=O)c2cn(C)cn2)cc1OC	2	-4	-4	44*	.	-7
CCCCNC(=O)C(OC(=O)c1ccccc1)c1ccco1 (stereo unspecified)	-1	.	-2	.	.	1
SMILES	F508del corr	miR122 inh	DENV2 CPE rescue	INS-1E GSIS act	E-selectin induc	ERAP1 HTS inh
c1ccc2c(N3CCCCC3)nc(N3CCCC3)nc2c1	.	0	.	52*	.	.
CC(C)(C)OC(=O)N1O[C@H]2C[C@@H]1[C@@H]1[C@@H]2N=NN1C12CC3CC(CC(C3)C1)C2	2	1	-4	44*	0	-4
CCCNC(=O)N1CC2(CN(C(=O)Cc3cccnc3)C2)c2c([nH]c3cc(OC)ccc23)[C@H]1CO	1	.	10	26	0	0
C[C@H]1CN([C@@H](C)CO)C(=O)c2cc(-c3cncnc3)cnc2O[C@H]1CN(C)C(=O)c1cccc(F)c1	0	-3[16.7 µM]	5	1	0	6
N#Cc1ccc(-c2ccc([C@H]3[C@H](CO)N4C(=O)CN(C(=O)C5CC5)C[C@@H]34)cc2)cc1	0	.	0	-2	0	38*
COc1cc2c(c(Br)c1N)-c1cc(Br)c(N)cc1C2=O	8.5*	-2	-11	.	1	-3
Cc1cccc(NC(=O)c2cccc(S(=O)(=O)N(C)C3CCCCC3)c2)n1	0	2	21*	-4	0	-6
COc1ccccc1CNC(=O)C[C@H]1CC[C@H](NC(=O)CN(C)C)[C@@H](CO)O1	-2	.	10	0	0	3
CCCC#Cc1ccc2c(c1)O[C@H](CN(C)Cc1cccnc1)[C@@H](C)CN([C@@H](C)CO)S2(=O)=O	.	54[16.7 µM]	25*	-28	0	3
COc1cccc(-c2ccc([C@@H]3[C@H](CO)N4C(=O)CN(C(=O)CN5CCOCC5)C[C@@H]34)cc2)c1	4	.	3	11	0	-2
CCc1nc2ccc(C(=O)N3CCN(C(C)=O)CC3)cn2c1N(C)C(=O)c1cccc(OC)c1	-1	-2	6	6	0	1
